Broadly, the solubility is the concentration that dissolves in the medium under given conditions. Lower therefore signals a poorly soluble substance. As a reminder, the pIC50 is the IC50 on a negative log10 scale, so that one unit is a factor of ten.

Data set [1] is described as follows: Aqueous solubility of the compound in 0.1 M sodium phosphate buffer at pH 7.4. The data set is classed as physicochemical. In short, it runs like this:
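Solubility determined in 0.1 M sodium phosphate buffer, pH 7.4, with 1% DMSO present.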

Data set [2] deals with T1, Bifunctional epoxide hydrolase 2 (Homo sapiens, UniProt P34913).
T1 sequence (P34913 whole entry): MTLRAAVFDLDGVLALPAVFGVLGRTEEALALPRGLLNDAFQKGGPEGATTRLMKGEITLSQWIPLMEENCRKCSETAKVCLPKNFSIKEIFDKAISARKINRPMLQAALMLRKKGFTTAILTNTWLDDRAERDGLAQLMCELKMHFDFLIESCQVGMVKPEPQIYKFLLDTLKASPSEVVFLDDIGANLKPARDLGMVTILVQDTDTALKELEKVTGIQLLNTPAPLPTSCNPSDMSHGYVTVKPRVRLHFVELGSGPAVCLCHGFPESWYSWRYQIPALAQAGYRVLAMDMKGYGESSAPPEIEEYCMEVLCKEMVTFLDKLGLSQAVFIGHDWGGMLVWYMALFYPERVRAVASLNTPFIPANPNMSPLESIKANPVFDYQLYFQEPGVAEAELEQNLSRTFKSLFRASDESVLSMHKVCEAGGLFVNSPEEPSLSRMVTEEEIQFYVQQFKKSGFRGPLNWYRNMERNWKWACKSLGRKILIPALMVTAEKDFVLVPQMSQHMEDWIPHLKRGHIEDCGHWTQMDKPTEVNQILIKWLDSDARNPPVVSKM
The data set can be described thus: Inhibition of recombinant human sEH expressed in baculovirus expression system using CMNPC as substrate preincubated for 5 mins followed by substrate addition measured for 10 mins by fluorescent based assay. The procedure, abridged: (§1)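 Kinetic fluorescent assay giving IC50 values; each value is the mean of three separate experiments.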

Data set [3] has as its target T2, Bifunctional epoxide hydrolase 2 (Rattus norvegicus, UniProt P80299).
T2 sequence (P80299 whole entry): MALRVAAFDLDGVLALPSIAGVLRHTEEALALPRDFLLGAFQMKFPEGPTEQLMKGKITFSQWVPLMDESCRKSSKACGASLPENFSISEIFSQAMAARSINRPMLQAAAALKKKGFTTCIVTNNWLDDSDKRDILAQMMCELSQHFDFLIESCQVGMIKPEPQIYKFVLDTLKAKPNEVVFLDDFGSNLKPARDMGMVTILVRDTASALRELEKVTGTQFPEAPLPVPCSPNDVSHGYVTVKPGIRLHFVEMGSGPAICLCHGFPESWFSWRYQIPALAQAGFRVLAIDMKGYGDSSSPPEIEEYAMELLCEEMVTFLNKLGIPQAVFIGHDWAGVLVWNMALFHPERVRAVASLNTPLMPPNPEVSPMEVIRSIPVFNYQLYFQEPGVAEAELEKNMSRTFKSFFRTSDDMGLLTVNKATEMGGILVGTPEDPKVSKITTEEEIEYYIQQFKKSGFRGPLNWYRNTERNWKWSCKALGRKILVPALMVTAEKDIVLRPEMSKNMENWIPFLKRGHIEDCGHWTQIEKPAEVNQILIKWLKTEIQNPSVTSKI
Nature of the data set: Inhibition of rat sEH using CMNPC as substrate preincubated for 5 mins followed by substrate addition measured for 10 mins by fluorescent based assay. In short, it runs like this:
as §1

For data set [4], the target named is T3, Bifunctional epoxide hydrolase 2 (Mus musculus, UniProt P34914).
T3 sequence (P34914 whole entry): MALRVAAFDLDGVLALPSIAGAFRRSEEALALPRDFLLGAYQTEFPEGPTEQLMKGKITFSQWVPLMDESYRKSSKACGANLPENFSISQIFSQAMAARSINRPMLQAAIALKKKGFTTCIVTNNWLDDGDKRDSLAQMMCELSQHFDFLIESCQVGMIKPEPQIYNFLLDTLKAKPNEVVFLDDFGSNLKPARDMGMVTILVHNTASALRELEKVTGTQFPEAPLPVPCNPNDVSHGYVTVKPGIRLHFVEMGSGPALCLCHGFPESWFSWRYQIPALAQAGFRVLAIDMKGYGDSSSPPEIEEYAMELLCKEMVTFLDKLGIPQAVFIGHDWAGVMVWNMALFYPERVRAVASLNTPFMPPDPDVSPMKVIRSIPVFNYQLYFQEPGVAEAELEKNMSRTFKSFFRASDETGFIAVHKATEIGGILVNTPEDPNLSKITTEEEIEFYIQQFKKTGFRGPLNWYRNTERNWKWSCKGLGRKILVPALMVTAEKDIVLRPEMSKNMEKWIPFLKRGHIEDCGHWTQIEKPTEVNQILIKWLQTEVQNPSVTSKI
The data set can be described thus: Inhibition of recombinant mouse sEH expressed in baculovirus expression system using CMNPC as substrate preincubated for 5 mins followed by substrate addition measured for 10 mins by fluorescent based assay. In short, it runs like this:
as §1

Molecules are shown by their SMILES. pIC50: −log10 of the molar value. ≈ marks a conversion by molar mass, not a printed value.

In the case of `CC(NC(=S)NCCCCNC(=S)NC(C)C12CC3CC(CC(C3)C1)C2)C12CC3CC(CC(C3)C1)C2` (centres undefined), in data set [1], the solubility fell in the range of 120 to 130 µM (≈ 63.7 to 69 µg/mL).

In data set [1], `CC12CC3CC(C)(C1)CC(NC(=S)NCCc1ccccc1)(C3)C2` had a solubility of 8 to 12 µM (≈ 2.74 to 4.11 µg/mL). In addition, the pIC50 in data set [2] was 6.67.

`CC(NC(=S)Nc1ccc(C23CC4CC(CC(C4)C2)C3)cc1)C12CC3CC(CC(C3)C1)C2` (centres undefined) showed a solubility in data set [1] of 10 to 15 µM (≈ 4.49 to 6.73 µg/mL). In addition, the negative logarithm of the IC50 (pIC50) in data set [2] was 4.24.

Take `S=C(NCCC12CC3CC(CC(C3)C1)C2)Nc1ccc(C23CC4CC(CC(C4)C2)C3)cc1`: the solubility in data set [1] is 100 to 120 µM (≈ 44.9 to 53.8 µg/mL). In data set [2], the pIC50 was 5.27.

Regarding `S=C(NCCC12CC3CC(CC(C3)C1)C2)NC1C2CC3CC(C2)CC1C3` (centres undefined), the solubility in data set [1] lay in the range of 125 to 150 µM (≈ 46.6 to 55.9 µg/mL). Also, the pIC50 in data set [2] is 6.59.

`S=C(NCC12CC3CC(CC(C3)C1)C2)NC12CC3CC(CC(C3)C1)C2` returned a solubility in data set [1] of 70 to 80 µM (≈ 25.1 to 28.7 µg/mL). Moreover, the pIC50 in data set [2] is 7.68.

For `Fc1cccc(NC(=S)NCC23CC4CC(CC(C4)C2)C3)c1`, the solubility in data set [1] was 30 to 40 µM (≈ 9.55 to 12.7 µg/mL). Further, the pIC50 in data set [2] was 6.55.

Turning to `S=C(NCCCCCCCNC(=S)NC12CC3CC(CC(C3)C1)C2)NC12CC3CC(CC(C3)C1)C2`, in data set [1], the solubility lay in the range of 70 to 80 µM (≈ 36.2 to 41.3 µg/mL). Also, the figures for the pIC50 in data set [3], in data set [2] and in data set [4] were 7.45, 8.14 and 7.33, respectively.

Regarding `CC(NC(=S)Nc1ccc(F)cc1)C12CC3CC(CC(C3)C1)C2` (centres undefined), in data set [1], the solubility was 75 to 100 µM (≈ 24.9 to 33.2 µg/mL). Moreover, the pIC50 in data set [2] is 5.96.

With `CC(NC(=S)Nc1ccccc1)C12CC3CC(CC(C3)C1)C2` (centres undefined), the negative-log IC50 (pIC50) in data set [2] was 5.59.

`CC12CC3CC(C)(C1)CC(NC(=S)Nc1ccccc1)(C3)C2` returned a solubility in data set [1] of 40 to 60 µM (≈ 12.6 to 18.9 µg/mL). Moreover, the pIC50 in data set [2] is 5.91.

In the case of `CC(NC(=S)NCCCCCCCCNC(=S)NC(C)C12CC3CC(CC(C3)C1)C2)C12CC3CC(CC(C3)C1)C2` (centres undefined), the solubility in data set [1] lay within 120 to 130 µM (≈ 70.4 to 76.3 µg/mL).

`CC(NC(=S)NCCc1ccccc1)C12CC3CC(CC(C3)C1)C2` (centres undefined) had a solubility in data set [1] of 20 to 30 µM (≈ 6.85 to 10.3 µg/mL). Further, the pIC50 in data set [2] was 6.46.

In data set [1], `CC12CC3CC(C)(C1)CC(NC(=S)Nc1ccc(C45CC6CC(CC(C6)C4)C5)cc1)(C3)C2` had a solubility of 70 to 80 µM (≈ 31.4 to 35.9 µg/mL). The pIC50 in data set [2] is 5.61.

With `S=C(NCC12CC3CC(CC(C3)C1)C2)Nc1ccc(C23CC4CC(CC(C4)C2)C3)cc1`, the solubility in data set [1] fell in the range of 65 to 75 µM (≈ 28.3 to 32.6 µg/mL). In addition, in data set [2], the negative-log IC50 (pIC50) is 5.23.

On to `CC(NC(=S)NC1C2CC3CC(C2)CC1C3)C12CC3CC(CC(C3)C1)C2` (centres undefined), for which the solubility in data set [1] was 30 to 40 µM (≈ 11.2 to 14.9 µg/mL). Moreover, the pIC50 in data set [2] was 5.11.

For the compound `CC12CC3CC(C)(C1)CC(NC(=S)NCc1ccccc1)(C3)C2`, in data set [1], the solubility lay within 10 to 15 µM (≈ 3.29 to 4.93 µg/mL). Moreover, the negative-log IC50 (pIC50) in data set [2] is 7.24.

Compound `S=C(NC1C2CC3CC(C2)CC1C3)NC1C2CC3CC(C2)CC1C3` (centres undefined) gave a solubility in data set [1] of 50 to 60 µM (≈ 17.2 to 20.7 µg/mL). In addition, in data set [2], the pIC50 is 6.88.

In data set [1], `S=C(Nc1ccc(C23CC4CC(CC(C4)C2)C3)cc1)NC1C2CC3CC(C2)CC1C3` (centres undefined) returned a solubility of 175 to 200 µM (≈ 73.6 to 84.1 µg/mL). Besides, the pIC50 in data set [2] is 5.23.

Take `CC(NC(=S)NC12CC3CC(CC(C3)C1)C2)C12CC3CC(CC(C3)C1)C2` (centres undefined): the pIC50 in data set [2] is 7.22.

For `Fc1cccc(NC(=S)NCCC23CC4CC(CC(C4)C2)C3)c1`, the solubility in data set [1] was in the range of 80 to 90 µM (≈ 26.6 to 29.9 µg/mL). In data set [2], the pIC50 was 6.80.

`CC12CC3CC(C)(C1)CC(NC(=S)Nc1cccc(F)c1)(C3)C2` showed a solubility in data set [1] of 50 to 60 µM (≈ 16.6 to 19.9 µg/mL). For the same compound, the pIC50 in data set [2] was 7.24.

In the case of `S=C(NCCCCCCCCNC(=S)NC12CC3CC(CC(C3)C1)C2)NC12CC3CC(CC(C3)C1)C2`, the solubility in data set [1] was in the range of 40 to 50 µM (≈ 21.2 to 26.5 µg/mL). Further, the pIC50 in data set [3] was 6.43; in data set [2] it was 8.01; in data set [4] it was 5.93.

As to `Fc1ccc(NC(=S)NCCC23CC4CC(CC(C4)C2)C3)cc1`, the solubility in data set [1] fell in the range of 125 to 150 µM (≈ 41.6 to 49.9 µg/mL). Besides, in data set [2], the pIC50 was 6.83.

As to `CCC(CC12CC3CC(CC(C3)C1)C2)NC(=S)Nc1ccccc1` (centres undefined), in data set [2], the pIC50 was 4.30.

The values are drawn from ChEMBL document CHEMBL4118216, “Adamantyl thioureas as soluble epoxide hydrolase inhibitors” (Bioorg Med Chem Lett, 2018).
